# TbHK1 inh: Trypanosoma brucei hexokinase 1 inhibitors, primary screen, biochemical, G6PDH-coupled NADH absorbance, MLSCN library; hexokinase 1 [Trypanosoma brucei]; recombinant TbHK1, G6PDH-coupled NADH A340; inhibition, % at 10 µM; actives 0.11% (n = 220,000);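 active = inhibition of 50% or more in the single-dose primary screen; inactive = inhibition below 50%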
# MT stabilizer: microtubule stabilizers in HeLa cells, primary screen, imaging, high-content imaging. HeLa tubulin immunostaining HCS, 24 h; share of cells brighter than vehicle mean+2SD. AID 2205, 2009. actives 0.83% (n = 200,000). % tubulin-high responders, % at 10 µM;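 active = plate Z-score above 3 for both tubulin-high and condensed-nucleus cell shares, with cell loss under 80%, at 10 µM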;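 also: anti alpha tubulin signal scored within the nucleus-defined area of each cell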
# EP2 modulator: EP2 receptor modulators, cAMP readout, primary screen, cell-based, HTRF cAMP, PGE2 stimulation | actives 0.83% (n = 260,000) | AID 940, 2007 | induction, % at 25 µM | Prostaglandin E2 receptor EP2 subtype (Homo sapiens), P43116 | EP2-expressing cells, cAMP HTRF FRET, PGE2 co-stimulation;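 active = compounds whose cAMP rise, as percent of the full-agonist control response, exceeds 60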;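 also: rat C6 glioma line stably carrying human EP2 under a CMV promoter; the protocol text gives 20 µM as final concentration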
# Target sequence (P43116 whole entry, looked up): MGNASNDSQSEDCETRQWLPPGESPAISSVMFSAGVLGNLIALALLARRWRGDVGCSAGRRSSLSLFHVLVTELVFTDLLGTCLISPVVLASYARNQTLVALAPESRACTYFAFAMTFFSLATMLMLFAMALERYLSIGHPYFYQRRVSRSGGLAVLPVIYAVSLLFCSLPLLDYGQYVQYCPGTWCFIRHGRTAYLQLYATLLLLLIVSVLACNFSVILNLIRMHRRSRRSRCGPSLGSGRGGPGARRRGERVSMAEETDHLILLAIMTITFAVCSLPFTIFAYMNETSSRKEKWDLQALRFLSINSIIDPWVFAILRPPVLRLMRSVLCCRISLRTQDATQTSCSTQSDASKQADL
# Efa HMGR inh: inhibitors of E. faecalis class II HMGR, primary screen, biochemical, Enterococcus faecalis | HMG-CoA reductase (Enterococcus faecalis, mvaE) | purified E. faecalis HMGR, NADPH absorbance 340 nm kinetic | inhibition, % at 10 µM | actives 0.41% (n = 190,000) | AID 1066, 2008;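 active = inhibition above a set limit, the median over all tested compounds plus 3 SD, cut at about 9.5% in these data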;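 also: enzyme runs in reverse so mevalonate oxidation gives rising NADPH absorbance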
# b-catenin transl: modulators of beta-catenin nuclear translocation, primary screen, imaging, HeLa cells, immunofluorescence, high-content. nuclear translocation activity, % at 5 µM. actives 0.3% (n = 190,000);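 active = nuclear translocation activity above 50% at 5 µM, with a well cell count of 50 or more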;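 also: per-cell ratio of nuclear to cytoplasmic median beta-catenin stain intensity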
#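 test system = HeLa cells, endogenous beta-catenin | dosing = single 5 µM dose plus 0.02–20 µM confirmation series | times = compound treatment 24 h, 37°C, 5% CO2 | technique = beta-catenin immunofluorescence imaging with DAPI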
# PGE2 EP2 inh: human EP2 receptor antagonists, primary screen, TR-FRET cAMP, C6 glioma cells; inhibition, % at 25 µM; actives 0.52% (n = 260,000); C6 glioma cells expressing human EP2; cells stimulated with saturating PGE2;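 active = percent inhibition above 40 after rounding to a whole number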;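 also: rat C6 glioma host cells with rolipram phosphodiesterase inhibitor present; the protocol text gives 20 µM as final concentration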
# A number is an active result; - = inactive; . = no result shown; ! = not active in a repeat. Hits are enriched below; roughly 2.4% of the tested compounds scored in any of these assays.
SMILES,TbHK1 inh,MT stabilizer,EP2 modulator,Efa HMGR inh,b-catenin transl,PGE2 EP2 inh
COc1ccc2cc(CN(C(=S)NCc3ccco3)C3CCCCC3)c(=O)[nH]c2c1,.,.,-,.,.,-
COc1ccc(NC(=O)c2nc(C)c(C3(C)CC(c4cccnc4)=NO3)s2)cc1 (stereo not given),-,.,-,.,76,-
O=C(Nc1ccc(Oc2ccccc2)cc1)c1ccc(Cn2c(=O)[nH]c3ccsc3c2=O)cc1,-,-,-,19.9,-,-
CCc1nn(CC(=O)NC2CCCC2)c(=O)c2cc3oc(C)cc3n12,.,.,-,.,.,-
COc1ccc(CN(C(=O)c2ccco2)c2ccc(C)c(C)c2)cc1,-,16,65,-,-,-
O=C1Nc2ccccc2/C1=C/C(=O)c1cccs1,-,-,-,-,-,68.5
Cc1nc2cc(NC(=O)/C=C/c3ccc(N(C)C)cc3)ccc2s1,.,.,-,.,.,82
Cc1ccc(C(=O)N/N=C/C=C/c2ccccc2)o1,-,-,-,11,-,-
COc1ccc(C(=O)Nc2sc3c(c2C#N)CCN(C(C)=O)C3)cc1,-,14.3,-,-,60.0,-
O=C(N/N=C/c1ccc2c(c1)OCO2)c1sc2cccc(Cl)c2c1Cl,-,21.8,-,-,-,-
COc1cccc(/C=N/n2c(N)c(S(=O)(=O)c3cccs3)c3nc4ccccc4nc32)c1,-,-,-,-,-,-
COc1ccc(-n2c(SCC(=O)Nc3ccccc3OC)nnc2-c2ccc(Cl)cc2)cc1,.,.,-,.,.,-
COc1ccc(CCNC(=O)c2cc(-c3ccc(C)cc3)on2)cc1OC,.,.,-,.,.,-
Cc1cc(N/N=C/c2ccc(O)c(C)c2O)nc(-c2ccccc2O)n1,-,-,-,-,-,91
CCC(c1nnnn1C(C)(C)C)N(Cc1ccccc1)Cc1cc2cccc(C)c2[nH]c1=O (stereo not given),.,.,-,.,.,-
CCn1c2ccccc2c2cc(NC(=O)c3cccc([N+](=O)[O-])c3C)ccc21,-,14,-,-,-,-
O=C1/C(=C/C=C/c2ccco2)SC(=S)N1NS(=O)(=O)c1ccccc1,67,.,-,.,-,-
Cc1nc2sc3c(c2c2nnc(SCC(=O)Nc4nccs4)n12)CCCC3,.,.,-,.,.,-
Cc1occc1-c1nnc(SCC(=O)N2CCN(c3ccccc3F)CC2)n1C,-,-,75!,-,-,-
COc1cccc(NC(=O)c2sc3nc4ccc(OC)cc4cc3c2N)c1,.,.,-,.,.,-
Clc1cc(Br)ccc1OCCOCCN1CCOCC1,-,-,-,-,112,-
COc1cccc(-c2nnc3sc(-c4ccc(Cl)cc4)nn23)c1,.,.,.,.,-,.
COc1ccc2c(c1)c(CN1CCCCC1CN1CCCCC1)cn2CC(N)=O (stereo not given),.,.,-,.,.,-
O=C(O)[C@H]1CN(C(=O)c2ccccn2)C[C@@H]1c1ccc(F)cc1,.,.,-,.,.,-
CCOC(=O)c1nnn(-c2nonc2-n2cccc2)c1CN1CCCCC1,-,-,63.3,-,-,-
SMILES,TbHK1 inh,MT stabilizer,EP2 modulator,Efa HMGR inh,b-catenin transl,PGE2 EP2 inh
COC(=O)N1N=C(c2ccccc2)CC1(O)C(F)(F)F (stereo not given),-,-,-,-,.,-
COc1ccc2nc(C(C)O)[nH]c2c1 (stereo not given),-,-,-,-,-,-
CC(C)(C)c1csc(NC(=O)CSc2nnc(NC(=O)C3CCC3)s2)n1,.,.,-,.,.,-
CCn1c2ccccc2c2cc(NC(=O)c3cc(OC)cc(OC)c3)ccc21,-,9.6,-,-,-,-
COC(=O)[C@H]1CCc2ccccc2N1C(=O)c1cc(F)cc(F)c1,.,.,-,.,.,-
Cc1ccc(-n2c(O)c(/C=C3/C(c4ccccc4)=Nc4ccccc43)c(=O)[nH]c2=O)cc1,-,17.6,-,-,-,-
Cc1ccc(Cc2cnc(NC(=O)CCCl)s2)cc1,.,.,-,.,.,-
CCc1ccc2[nH]c(=O)c(CN(C(=S)NCC3CCCO3)C3CCCC3)cc2c1 (stereo not given),.,.,-,.,.,-
COc1ccccc1C(=O)N1CCN(c2cccc(Cl)c2)CC1,-,31.1,-,-,56.4,-
CC(C)(C)c1ccc(-c2nnc(SCC(=O)N3CCc4ccccc43)o2)cc1,.,.,-,.,.,-
C[c-]1[c-](C)[c-](C)[c-](C)[c-]1C.[Fe].c1cc2nccc(N3CCCC3)[c-]2c1 (stereo not given),-,.,-,.,-,55!
Cc1cccc2cc(CN(Cc3ccc4c(c3)OCO4)S(=O)(=O)c3ccccc3Cl)c(=O)[nH]c12,.,.,-,.,.,-
N#C/C(=C\c1cccs1)C(=O)c1ccccc1Cl,-,.,-,.,-,113
CCn1cc(NS(=O)(=O)c2ccc3c(c2)NC(=O)C(C)O3)cn1 (stereo not given),.,.,-,.,.,-
O=C1OCC2OC(O)C(O)C(O)C2OC(=O)c2cc(O)c(O)c(O)c2-c2c(O)c(O)c3oc(=O)c4c(c(O)c(O)c5oc(=O)c2c3c54)-c2c1cc(O)c(O)c2O (stereo not given),54,.,-,.,-,-
COP(=O)(OC)c1nc(-c2cccc3ccccc23)oc1NCCc1ccccc1,-,-,-,-,.,-
CNC[C@@H](SC)c1ccc(O)c(O)c1,.,.,-,.,.,-
CCn1c(=O)oc2cc(S(=O)(=O)NC3(c4ccccc4)CC3)ccc21,.,.,-,.,.,-
N#Cc1c(C(F)(F)F)cc(-c2cccs2)nc1SCc1ccc(Cl)nc1,-,-,-,-,-,-
C=CCn1c(O)c(N=NC(=O)CNC(=O)c2ccco2)c2ccccc21,-,12.5,-,-,-,-
COc1ccccc1NC(=O)c1ccc(-c2ccc(Br)cc2)o1,-,38.6,-,-,-,-
Cc1nc(N2CCOCC2)c2oc3ccccc3c2n1,-,-,-,-,-,-
O=C(O)c1ccc2[nH]c(=O)[nH]c2c1,.,.,-,.,.,-
C/C(=N\NC(=O)CC1N=C(Cc2ccccc2)NNC1=O)c1ccccc1 (stereo not given),-,-,-,-,-,-
COc1cc(C)c(-c2csc(NC(=O)c3cnc(SC)nc3)n2)cc1C,.,.,-,.,.,-
SMILES,TbHK1 inh,MT stabilizer,EP2 modulator,Efa HMGR inh,b-catenin transl,PGE2 EP2 inh
CC(C(=O)Nc1ccccc1-c1ccccc1)N(C)Cc1nc2ccccc2c(=O)[nH]1 (stereo not given),-,24,-,-,-,-
CCn1c(=O)c(C(=O)NCc2cccnc2)c(O)c2ccccc21,-,-,64.7,-,-,-
CCOc1ccc(S(=O)(=O)Nc2cc(OC)ccc2OC)cc1,-,-,-,-,51.8,-
NC(N)=N/N=C/c1ccccc1,-,-,-,-,.,-
COc1ccc(N2CC(O)=C(c3nc(-c4ccc(Br)cc4)cs3)C2=N)cc1,-,-,-,-,-,48
CC(C)NC(=O)CN1C(=O)C(C)(C)Oc2ccc(C(=O)NC3CCCC3)cc21,.,.,-,.,.,-
O=C(Nc1cccc(-c2nc3ccccc3s2)c1)c1ccc([N+](=O)[O-])o1,.,.,-,.,.,-

# Screens as filed in PubChem.
